# From ChEMBL document CHEMBL1142406, “2-Heteroarylimino-5-benzylidene-4-thiazolidinones analogues of 2-thiazolylimino-5-benzylidene-4-thiazolidinones with antimicrobial activity: synthesis and structure-activity relationship” (2008)
# Active and inactive are the calls of the source. The rule behind the calls is not given here.
# Tests used:
# Haemophilus influenzae = assay: Antimicrobial activity against Haemophilus influenzae by broth dilution technique; format: functional
# Method in brief: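 Haemophilus Test Medium broth dilution. Compounds in DMSO are added to final dilutions, with DMSO at most 1% v/v. MIC is the lowest concentration completely inhibiting growth.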
# Enterococcus faecium = assay: Antimicrobial activity against Streptococcus faecium by broth dilution technique; format: functional
# Method in brief: (§1)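 Broth dilution in Mueller Hinton Broth. Compounds are dissolved in DMSO (never above 1% v/v final) and serially diluted. MIC is the lowest concentration giving complete growth inhibition.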
# Enterococcus faecalis = assay: Antimicrobial activity against Streptococcus faecalis by broth dilution technique; format: functional; method in brief: as §1
# [1] = tested on: Staphylococcus epidermidis; assay: Antimicrobial activity against Staphylococcus epidermidis ATCC 12228 by broth dilution technique
# Staphylococcus aureus [2] = assay: Antimicrobial activity against Staphylococcus aureus ATCC 25923 by broth dilution technique; format: functional; method in brief: as §1
# Streptococcus pyogenes = assay: Antimicrobial activity against Streptococcus pyogenes by broth dilution technique; format: functional
# Method in brief: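 Tryptose Phosphate Broth dilution. Compounds are dissolved in DMSO, with DMSO at most 1% v/v final. MIC is taken as the lowest concentration with complete growth inhibition.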
# [3] = tested on: Staphylococcus haemolyticus; assay: Antimicrobial activity against Staphylococcus haemolyticus by broth dilution technique; format: functional; method in brief: as §1
# Staphylococcus aureus [4] = assay: Antimicrobial activity against penicillin-resistant Staphylococcus aureus by broth dilution technique; format: functional
# Method in brief: (§2)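 Broth dilution in Mueller Hinton Broth with compounds predissolved in DMSO (at most 1% v/v). Final concentrations ranged from 100 to 0.0015, and the inoculum was 5.10⁴ bacteria/mL. Plates were incubated at 37 °C for 24 h. MIC was taken as the lowest concentration giving complete growth inhibition.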
# Micrococcus luteus = assay: Antimicrobial activity against Sarcina lutea by broth dilution technique; format: functional; method in brief: as §1
# Saccharomyces cerevisiae [5] = assay: Antimicrobial activity against Saccharomyces cerevisiae ATCC 9763 by broth dilution technique; format: functional
# Method in brief: (§3)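 Fungi are tested by Sabouraud Liquid Medium dilution. Compounds are in DMSO, with DMSO at most 1% v/v final. Inoculum is 1×10³ fungi/mL, incubated 48 h at 30 °C. MIC is the lowest concentration completely inhibiting growth. For MFC, 100 µL of clear mixtures is subcultured into 1 mL fresh medium and read after 48 h at 30 °C.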
# Priestia megaterium = assay: Antimicrobial activity against Bacillus megaterium by broth dilution technique; format: functional; method in brief: as §1
# Candida tropicalis [6] = assay: Antimicrobial activity against Candida tropicalis ATCC 1369 by broth dilution technique; format: functional; method in brief: as §3
# [7] = tested on: Staphylococcus epidermidis; assay: Antimicrobial activity against penicillin-resistant Staphylococcus epidermidis by broth dilution technique; format: functional; method in brief: as §2
# Aspergillus niger [8] = assay: Antimicrobial activity against Aspergillus niger ATCC 6275 by broth dilution technique; format: functional; method in brief: as §3
# Bacillus subtilis = assay: Antimicrobial activity against Bacillus subtilis ATCC 6633 by broth dilution technique; format: functional; method in brief: as §1
# Bacillus thuringiensis = assay: Antimicrobial activity against Bacillus thuringiensis var. kurstaki BGSC 4D1 by broth dilution technique; format: functional; conditions: serovar kurstaki; method in brief: as §1
# Streptococcus agalactiae = assay: Antimicrobial activity against Streptococcus agalactiae by broth dilution technique; format: functional; method in brief: as §1
# Aspergillus niger [9] = assay: Antimicrobial activity against Aspergillus niger ATCC 6275 upto 100 ug/ml by broth dilution technique; format: functional, organism-based; method in brief: as §3
# Candida tropicalis [10] = assay: Antimicrobial activity against Candida tropicalis ATCC 1369 upto 100 ug/ml by broth dilution technique; format: functional, organism-based; method in brief: as §3
# Saccharomyces cerevisiae [11] = assay: Antimicrobial activity against Saccharomyces cerevisiae ATCC 9763 upto 100 ug/ml by broth dilution technique; format: functional, organism-based; method in brief: as §3
# Escherichia coli = assay: Antimicrobial activity against Escherichia coli SPA27 upto 100 ug/ml by broth dilution technique; format: functional, organism-based; method in brief: as §1
smiles,measurement,setting,value
O=C1CS/C(=N/c2nc3ccccc3s2)N1,MIC,Haemophilus influenzae,0.7 µg/mL
same,MIC,Enterococcus faecium,> 100 µg/mL
same,MIC,Enterococcus faecalis,> 100 µg/mL
same,MIC,[1],100 µg/mL
same,MIC,Staphylococcus aureus [2],25 µg/mL
same,MIC,Streptococcus pyogenes,> 100 µg/mL
same,MIC,[3],50 µg/mL
same,MIC,Staphylococcus aureus [4],25 µg/mL
same,MIC,Micrococcus luteus,50 µg/mL
same,MIC,Saccharomyces cerevisiae [5],50 µg/mL
same,MIC,Priestia megaterium,25 µg/mL
same,MIC,Candida tropicalis [6],50 µg/mL
same,MIC,[7],100 µg/mL
same,MIC,Aspergillus niger [8],25 µg/mL
same,MIC,Bacillus subtilis,12 µg/mL
same,MIC,Bacillus thuringiensis,25 µg/mL
same,MIC,Streptococcus agalactiae,> 100 µg/mL
COc1cc(/C=C2\S/C(=N/c3nc4ccccc4s3)NC2=O)ccc1O,MIC,Haemophilus influenzae,> 100 µg/mL
same,Activity,Aspergillus niger [9],inactive
same,MIC,Enterococcus faecium,> 100 µg/mL
same,MIC,Enterococcus faecalis,> 100 µg/mL
same,MIC,[1],6 µg/mL
same,MIC,Staphylococcus aureus [2],6 µg/mL
same,MIC,Streptococcus pyogenes,> 100 µg/mL
same,Activity,Candida tropicalis [10],inactive
same,MIC,[3],> 100 µg/mL
same,MIC,Staphylococcus aureus [4],6 µg/mL
same,Activity,Saccharomyces cerevisiae [11],inactive
same,MIC,Micrococcus luteus,12 µg/mL
same,MIC,Priestia megaterium,12 µg/mL
same,MIC,[7],12 µg/mL
same,Activity,Escherichia coli,inactive
same,MIC,Bacillus subtilis,> 100 µg/mL
same,MIC,Bacillus thuringiensis,6 µg/mL
same,MIC,Streptococcus agalactiae,> 100 µg/mL
O=C1N/C(=N\c2nc3ccccc3s2)S/C1=C\c1ccc(Cl)cc1,MIC,Haemophilus influenzae,> 100 µg/mL
same,Activity,Aspergillus niger [9],inactive
same,MIC,Enterococcus faecium,> 100 µg/mL
same,MIC,Enterococcus faecalis,100 µg/mL
same,MIC,[1],12 µg/mL
same,MIC,Staphylococcus aureus [2],> 100 µg/mL
same,MIC,Streptococcus pyogenes,> 100 µg/mL
same,Activity,Candida tropicalis [10],inactive
same,MIC,[3],100 µg/mL
same,MIC,Staphylococcus aureus [4],> 100 µg/mL
same,Activity,Saccharomyces cerevisiae [11],inactive
same,MIC,Micrococcus luteus,12 µg/mL
same,MIC,Priestia megaterium,12 µg/mL
same,MIC,[7],12 µg/mL
same,Activity,Escherichia coli,inactive
same,MIC,Bacillus subtilis,12 µg/mL
same,MIC,Bacillus thuringiensis,6 µg/mL
same,MIC,Streptococcus agalactiae,> 100 µg/mL
O=C1N/C(=N\c2nc3ccccc3s2)S/C1=C\c1cccc([N+](=O)[O-])c1,MIC,Haemophilus influenzae,> 100 µg/mL
same,Activity,Aspergillus niger [9],inactive
same,MIC,Enterococcus faecium,> 100 µg/mL
same,MIC,Enterococcus faecalis,> 100 µg/mL
same,MIC,[1],6 µg/mL
same,MIC,Staphylococcus aureus [2],6 µg/mL
same,MIC,Streptococcus pyogenes,> 100 µg/mL
same,Activity,Candida tropicalis [10],inactive
same,MIC,[3],> 100 µg/mL
same,MIC,Staphylococcus aureus [4],6 µg/mL
same,Activity,Saccharomyces cerevisiae [11],inactive
same,MIC,Micrococcus luteus,6 µg/mL
same,MIC,Priestia megaterium,12 µg/mL
same,MIC,[7],6 µg/mL
same,Activity,Escherichia coli,inactive
same,MIC,Bacillus subtilis,12 µg/mL
same,MIC,Bacillus thuringiensis,6 µg/mL
same,MIC,Streptococcus agalactiae,> 100 µg/mL
